Consider 14 molecules from PubChem BioAssay.

Assay [1] in a line: inhibitors of TNFa-induced NFkB p65 translocation, primary screen, imaging, HUVEC, MLSMR starter and 10KST1 sets (AID 438;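 active = inhibition above 20% together with a positive visual image hit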;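 note: compound added about 3h40 before a 20 min TNFalpha stimulation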;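 for inhibition: signal is the nuclear over cytoplasmic p65 intensity ratio per well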). The following applies: HUVEC TNFa-induced p65 nuclear translocation; cell count: measured here: nuclei count (cytotoxicity indicator), at 2.08 µM; inhibition: at 2 µM, stronger effect = higher value, 0% TNFa-plus-vehicle, 100% no-TNFa wells.
Assay [2] is described as follows: reduction of polyQ htt aggregates in cells – imaging, exon1htt(103Q)mCFP cells, high-content imaging, primary screen (AID 483;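 active = visual image review flags a hit and inhibition of aggregation exceeds 20%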;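 note: compound exposure lasted 3 days before fixation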;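 for nuclei count: percent of the per-plate median nuclei count of sample wells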). The following applies: exon1htt(103Q)mCFP cell line, aggregate imaging, at 2 µM; inhibition of aggregation: stronger effect = higher value; nuclei count: measured here: cell count, toxicity.
Assay [3] is described as follows: endothelial E-selectin expression blockers – imaging, HUVEC, immunofluorescence, MLSMR starter and 10KST1 sets, primary screen (AID 487;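 active = visually confirmed hit in the image check and inhibition above 20%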;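 for inhibition: signal is fraction of cell area covered by stained E-selectin grains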;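 for nuclei count: 100% = median nuclei count of all wells on the same plate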). The following applies: HUVEC TNFalpha-induced E-selectin immunofluorescence imaging, at 2 µM; inhibition: stronger effect = higher value; nuclei count: measured here: cell number, toxicity.
In assay [4] the target is Voltage-gated potassium channel subunit beta-2 (Rattus norvegicus) (UniProt P62483). In words: inhibitors of rat Kvbeta2 reductase activity – biochemical, NADPH fluorescence, primary screen (AID 622;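 active = fluorescence slope higher than the sample average by over 3 SD, cut at about -0.22 in these data, passing the limit was not always enough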;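 note: slope of raw intensity against log time taken from 70 to 1610 s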). As to conditions: recombinant KvBeta, 4-cyanobenzaldehyde reduction, at 10 µM, stronger effect = higher value.
Voltage-gated potassium channel subunit beta-2 (Rattus norvegicus), sequence (P62483 whole entry, looked up): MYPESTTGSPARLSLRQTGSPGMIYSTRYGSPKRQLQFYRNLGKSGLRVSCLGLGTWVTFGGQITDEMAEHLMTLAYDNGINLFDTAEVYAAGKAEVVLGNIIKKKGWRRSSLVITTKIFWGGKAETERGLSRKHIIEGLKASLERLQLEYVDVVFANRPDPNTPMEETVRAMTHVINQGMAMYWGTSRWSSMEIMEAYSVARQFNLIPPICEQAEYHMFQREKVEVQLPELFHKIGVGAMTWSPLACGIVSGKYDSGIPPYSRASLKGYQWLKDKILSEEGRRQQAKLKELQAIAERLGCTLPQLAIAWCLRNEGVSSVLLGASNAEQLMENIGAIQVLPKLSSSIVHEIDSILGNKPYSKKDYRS
The target is the same in assay [5]. In words: enhancers of rat Kvbeta2 NADPH turnover – biochemical, NADPH fluorescence, primary screen (AID 623;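 active = NADPH fluorescence slope more negative than the mean of all samples by about 3 SD, 99.7% confidence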;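 note: fluorescence intensity change per second fitted from 20 to 320 s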). The following applies: Recombinant KvBeta, NADPH fluorescence decrease slope, 10 min; at 10 µM; stronger effect = lower value.
The target in assay [6] is Muscarinic acetylcholine receptor M4 (Homo sapiens) (UniProt P08173). In words: M4-linked GIRK flux change, two-sided – cell-based, HEK293 M4/GIRK, thallium flux, BTC-AM, M4 allosteric agonist project, primary screen (AID 625;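 active = fluorescence slope after compound addition differing from the mean of all tested samples at 99.7% confidence, mostly higher but some lower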;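 note: thallium influx through GIRK channels coupled to M4 in HEK293 cells with BTC-AM dye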). The following applies: at 10 µM, actives lie on both sides. The essentials:
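Material: M4/GIRK1/GIRK2 stable HEK293 cell line. Medium: pH 7.3 thallium assay buffer. Dosing: single compound concentration, 10 µM final. Schedule: 1 h dye loading, 2 min kinetic read. Measured by: kinetic fluorescence with BTC-AM dye. Read-out: post-addition slope, 15–24 s, of baseline-normalized fluorescence. Benchmarks: carbachol and DMSO controls.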

Assay [7] can be described thus: blockers of RIG-like receptor reporter activation – cell-based, Sendai virus stimulus, luciferase, 10K MLSCN set, TLR/RLR signaling modifier project, primary screen (AID 602276).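 Note: firefly luciferase from ISG56 promoter only with Renilla not read in this screen; 0% = Sendai virus plus DMSO and 100% = medium plus DMSO without virus.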 As to conditions: HEK293 RL24 IRF3 luciferase reporter, at 10 µM, stronger effect = higher value.
Assay [8] is described as follows: TLR3 IRF3 reporter activation blockers – cell-based, poly I:C stimulus, luciferase, 10K MLSCN set, primary screen (AID 602277;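 active = inhibition of the reporter signal at or above 50%; inactive = inhibition below 50%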). The following applies: HEK293-TLR3 RL24 IRF3 luciferase reporter, at 10 µM, stronger effect = higher value. For orientation: Reporter assays use an easily measured gene product as a stand-in for the process of interest.

Active and inactive are the calls of the source.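 Rule for the calls, unless noted: active = inhibition at or above 50% at 10 µM; inactive = inhibition below 50%.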

Muscarinic acetylcholine receptor M4 (Homo sapiens), sequence (P08173 whole entry, looked up): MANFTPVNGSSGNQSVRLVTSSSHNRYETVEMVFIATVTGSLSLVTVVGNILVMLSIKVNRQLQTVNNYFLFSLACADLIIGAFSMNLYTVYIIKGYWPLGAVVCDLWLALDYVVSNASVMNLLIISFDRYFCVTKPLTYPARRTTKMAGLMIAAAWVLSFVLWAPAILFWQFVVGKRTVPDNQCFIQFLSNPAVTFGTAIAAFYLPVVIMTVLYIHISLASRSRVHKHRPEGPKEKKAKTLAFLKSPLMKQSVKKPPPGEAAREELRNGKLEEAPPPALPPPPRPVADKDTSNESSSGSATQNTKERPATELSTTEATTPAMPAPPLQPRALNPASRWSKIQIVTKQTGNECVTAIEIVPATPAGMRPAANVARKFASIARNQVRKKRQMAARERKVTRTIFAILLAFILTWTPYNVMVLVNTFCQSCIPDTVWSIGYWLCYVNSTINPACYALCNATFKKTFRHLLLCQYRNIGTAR

By inhibition is commonly meant the drop in the measured response relative to a control, in per cent. In the case of `Cc1ccccc1NC(=O)c1c(F)c(F)c(F)c(F)c1F`, the cell count in assay [1] came out at 490. In addition, the inhibition is -6% (inactive) in assay [1], -102% (inactive) in assay [3], 12.8% (inactive) in assay [7] and 11.6% (inactive) in assay [8]. The inhibition of aggregation in assay [2] was -11.8% (inactive). Moreover, the nuclei count in assay [2] was 98.6%; in assay [3] it was 135%. Also, the fluorescence slope in assay [4] is -0.565 (inactive); in assay [6] it was 0.00407 (inactive). For the same molecule, in assay [5], the NADPH fluorescence slope was -8.2e-05 (inactive).
In the case of `COc1ccccc1N1CCN(C(=O)c2ccc(CS(=O)(=O)c3ccccc3OC)o2)CC1`, the cell count in assay [1] was found to be 550. Besides, the inhibition in assay [1] is -12.7% (inactive); in assay [3], -68.7% (inactive); in assay [7] it was 6.55% (inactive); in assay [8], 15.7% (inactive). In addition, the inhibition of aggregation in assay [2] was -6.3% (inactive). For the same molecule, the nuclei count in assay [2] is 110%; in assay [3] it was 113%. Further, the figures for the fluorescence slope in assay [4] and in assay [6] were -0.478 (inactive) and 0.00677 (inactive), respectively. Besides, the NADPH fluorescence slope in assay [5] was 3.4e-05 (inactive).
Turning to `COC(=O)CN1C(=O)C2(C(C#N)=C(N)Oc3c2c(C)nn3-c2ccccc2)c2ccccc21` (centres undefined), the cell count in assay [1] was 668. The inhibition in assay [1] was -24.1% (inactive); in assay [3], 18.6% (inactive); in assay [7] it was 16.1% (inactive); in assay [8] it was 19.7% (inactive). In assay [2], the inhibition of aggregation was 5% (inactive). Moreover, the nuclei count in assay [2] and in assay [3] was 97.4% in each case. Moreover, the fluorescence slope in assay [4] was -0.475 (inactive); in assay [6], 0.0047 (inactive). Also, in assay [5], the NADPH fluorescence slope was -6.6e-05 (inactive).
As to `O=C(CCn1nc(-c2ccccc2)ccc1=O)N1CCCC1`, in assay [1], the cell count turned out to be 349. Besides, the inhibition in assay [1] is 2.1% (inactive); in assay [3], -8.9% (inactive); in assay [7], 6.69% (inactive); in assay [8], 2.22% (inactive). Further, the inhibition of aggregation in assay [2] was -17% (inactive). The values for the nuclei count in assay [2] and in assay [3] were 95.9% and 106%, respectively. For the same molecule, the fluorescence slope was -0.577 (inactive) in assay [4] and 0.00645 (inactive) in assay [6]. For the same molecule, in assay [5], the NADPH fluorescence slope was -2e-05 (inactive).
As for `CC1CCN(C(=O)C2CCN(S(=O)(=O)c3cnc[nH]3)CC2)CC1`, the cell count in assay [1] is 464. Further, the inhibition in assay [1] is 2.5% (inactive); in assay [3], -170% (inactive); in assay [7], 15.5% (inactive); in assay [8] it was 19.2% (inactive). In assay [2], the inhibition of aggregation was 22% (inactive). The nuclei count in assay [2] was 90.5%; in assay [3], 116%. The fluorescence slope is -0.553 (inactive) in assay [4] and 0.00577 (inactive) in assay [6]. For the same molecule, in assay [5], the NADPH fluorescence slope is -1.4e-05 (inactive).
`CC(C(=O)N1CC2(C)CC1CC(C)(C)C2)N1C(=O)c2ccccc2C1=O` (centres undefined): the cell count in assay [1] worked out at 239. Also, the inhibition in assay [1] was 5.1% (inactive); in assay [3], -114% (inactive); in assay [7] it was 20.7% (inactive); in assay [8] it was 17.3% (inactive). In addition, the inhibition of aggregation in assay [2] was 14.3% (inactive). In addition, the nuclei count in assay [2] worked out at 99.8%; in assay [3], 95.5%. Also, the fluorescence slope was -0.504 (inactive) in assay [4] and 0.00376 (inactive) in assay [6]. Also, the NADPH fluorescence slope in assay [5] was -5.6e-05 (inactive).
Turning to `Cc1ccc(N2CCN(C(=O)c3ccccc3Br)CC2)c(C)c1`, the cell count in assay [1] came out at 655. In addition, the inhibition in assay [1] is -20.4% (inactive); in assay [3], -13.4% (inactive); in assay [7] it was 15.2% (inactive); in assay [8] it was 23.3% (inactive). In assay [2], the inhibition of aggregation was 0% (inactive). Further, the nuclei count in assay [2] amounted to 91.9%; in assay [3], 101%. The values for the fluorescence slope in assay [4] and in assay [6] were -0.532 (inactive) and 0.00352 (inactive), respectively. Also, in assay [5], the NADPH fluorescence slope was 5.2e-06 (inactive).
On to `COc1ccc(CCNS(=O)(=O)c2ccc(C(=O)NCc3ccco3)cc2)cc1OC`, for which the cell count in assay [1] is 355. The inhibition was -13.1% (inactive) in assay [1], -35.9% (inactive) in assay [3], -8.15% (inactive) in assay [7] and -15.3% (inactive) in assay [8]. In assay [2], the inhibition of aggregation was 7.4% (inactive). The nuclei count in assay [2] was 94.7%; in assay [3] it was 66.4%. Further, the fluorescence slope in assay [4] is -0.579 (inactive); in assay [6] it was 0.00625 (inactive). The NADPH fluorescence slope in assay [5] is 2.6e-05 (inactive).
Consider `O=C(O)CC1CCCC(c2ccccc2)C1=O` (centres undefined), for which the cell count in assay [1] was 658. Also, the inhibition in assay [1] is -6.5% (inactive); in assay [3] it was 108% (active); in assay [7], 8.33% (inactive); in assay [8], 11.2% (inactive). Besides, the inhibition of aggregation in assay [2] was -35% (inactive). Besides, the nuclei count worked out at 103% in assay [2] and 102% in assay [3]. Also, the values for the fluorescence slope in assay [4] and in assay [6] were -0.544 (inactive) and 0.00508 (inactive), respectively. The NADPH fluorescence slope in assay [5] was -7.4e-06 (inactive).
On to `Cc1ccc(C(=O)CCC2CCCC2=O)cc1` (centres undefined), for which the cell count in assay [1] was 718. In addition, the inhibition in assay [1] was -21.6% (inactive); in assay [3], 22.6% (inactive); in assay [7] it was -20.4% (inactive); in assay [8], -124% (inactive). Also, in assay [2], the inhibition of aggregation is -2.7% (inactive). The nuclei count in assay [2] was found to be 86.9%; in assay [3], 97.8%. In addition, the fluorescence slope in assay [4] was -0.263 (inactive); in assay [6], 0.00558 (inactive). In addition, in assay [5], the NADPH fluorescence slope is -3.8e-05 (inactive).
For the molecule `CC(C(=O)NCc1cccnc1)N1C(=O)c2ccccc2C1=O` (centres undefined), the cell count in assay [1] was found to be 783. Moreover, the inhibition in assay [1] was 5.5% (inactive); in assay [3], -39.6% (inactive); in assay [7], -0.398% (inactive); in assay [8] it was 10.3% (inactive). Further, in assay [2], the inhibition of aggregation is 3.6% (inactive). Besides, the figures for the nuclei count in assay [2] and in assay [3] were 105% and 132%, respectively. The fluorescence slope in assay [4] was -0.607 (inactive); in assay [6], 0.00555 (inactive). Moreover, the NADPH fluorescence slope in assay [5] is 1.7e-05 (inactive).
Regarding `NC(=O)SCC(=O)Nc1cccc(Cl)c1`, the cell count in assay [1] is 449. Besides, the inhibition is -0.5% (inactive) in assay [1], -267% (inactive) in assay [3], 18.6% (inactive) in assay [7] and 15.3% (inactive) in assay [8]. For the same molecule, the inhibition of aggregation in assay [2] is -7.6% (inactive). Further, the nuclei count in assay [2] is 119%; in assay [3], 132%. The fluorescence slope in assay [4] was -0.576 (inactive); in assay [6] it was 0.00648 (inactive). In assay [5], the NADPH fluorescence slope is -1.5e-06 (inactive).
Turning to `CCOC(=O)c1[nH]c(C)c(C(=O)Nc2cc(OC)ccc2OC)c1C`, the cell count in assay [1] turned out to be 671. Also, the inhibition in assay [1] was -5.9% (inactive); in assay [3] it was -153% (inactive); in assay [7], 30.4% (inactive); in assay [8] it was 51.4% (active). In addition, in assay [2], the inhibition of aggregation is -3.7% (inactive). Further, the nuclei count in assay [2] was 2.5%; in assay [3], 111%. The results for the fluorescence slope in assay [4] and in assay [6] were -0.415 (inactive) and 0.00644 (inactive), respectively. Also, in assay [5], the NADPH fluorescence slope was 4.7e-05 (inactive).
For the molecule `O=C(Cc1ccc(Br)cc1)N1CCCCCC1`, the cell count in assay [1] was determined as 358. Further, the inhibition in assay [1] is -0.2% (inactive); in assay [3] it was -68.6% (inactive); in assay [7], -33.9% (inactive); in assay [8], -69.5% (inactive). In assay [2], the inhibition of aggregation is 1.7% (inactive). In addition, the nuclei count worked out at 99.5% in assay [2] and 99.7% in assay [3]. The fluorescence slope in assay [4] is -0.657 (inactive); in assay [6], 0.00369 (inactive). For the same molecule, the NADPH fluorescence slope in assay [5] was 1.8e-05 (inactive).
